Assay [1] deals with Vascular endothelial growth factor receptor 2 (Homo sapiens, UniProt P35968). Nature of the assay: Inhibition of vascular endothelial growth factor receptor 2.
The target in assay [2] is T1, Cyclin-dependent kinase 1 (Homo sapiens, UniProt P06493). The assay can be described thus: Inhibition of cyclin dependent kinase (CDK1). An outline of the steps:
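Radiometric FlashPlate assay: biotinylated peptide substrate at 0.025 μM with 33P-γ-ATP plus 10 μM ATP in 50 mM Tris-HCl pH 8, 10 mM MgCl2, 0.1 mM Na3VO4, 1 mM DTT. Incubated 1 h at 30 °C, stopped by PBS/100 mM EDTA wash, then scintillation counted. Inhibition is relative to untreated controls; IC50 from linear regression of percent inhibition. Conditions varied slightly per kinase.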

Assay [3] can be described thus: Inhibition of Glycogen synthase kinase-3 beta.
Assay [4] concerns the target Mitogen-activated protein kinase 1 (Homo sapiens, UniProt P28482). Nature of the assay: Inhibition of ERK 2.
Assay [5] concerns the target Cyclin-dependent kinase 7/ cyclin H (Homo sapiens, UniProt P50613). The assay can be described thus: Inhibition of CDK7/cyclin H. In kind it is protein-complex assay. An outline of the steps:
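Run by Upstate Biotech as a contract panel: kinase phosphorylation of an appropriate peptide/protein substrate with 100 μM ATP, under conditions linear with time. IC50 is the average of two separate determinations.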

Assay [6] has as its target CDK6/cyclin D3 (Homo sapiens, UniProt Q00534). The assay can be described thus: Inhibition of CDK6/cyclin D3. In kind it is protein-complex assay. An outline of the steps: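 Run in an external kinase panel. Kinase phosphorylation of the appropriate peptide/protein substrate was measured with 100 μM ATP, under conditions linear with time. IC50 is the average of two separate determinations.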

Assay [7] deals with Cyclin-dependent kinase 5/CDK5 activator 1 (Homo sapiens, UniProt Q00535).
Assay [8] has as its system A-375. The assay can be described thus: Inhibitory concentration of compound against growth of A-375 cells. The conditions noted are these: Homo sapiens.
Assay [9] concerns HCT-116. The assay can be described thus: Inhibitory concentration of compound against growth of HCT116 cells. The conditions noted are these: Homo sapiens.
Assay [10] in a line: Inhibition of Protein kinase C gamma.
Assay [11] can be described thus: Inhibitory concentration of compound against growth of MES SA cells (low p glycoprotein). The conditions noted are these: Homo sapiens.
The target of assay [12] is RAC-beta serine/threonine-protein kinase (Homo sapiens, UniProt P31751). The assay can be described thus: Inhibition of PKB beta.
Assay [13] deals with Fibroblast growth factor receptor 2 (Homo sapiens, UniProt P21802). Nature of the assay: Inhibition of Fibroblast growth factor receptor 2.
The nature of assay [14]: Inhibition of [Ca(2+)]/Calmodulin dependent kinase.
In assay [15] the target is Cyclin-dependent kinase 2/cyclin A (Homo sapiens, UniProt P24941). Nature of the assay: Inhibitory concentration of compound against CDK2/cyclin A. The format is protein-complex assay.
Assay [16] has as its system HeLa. The assay can be described thus: Inhibitory concentration of compound against growth of HeLa cells. Conditions: Homo sapiens.
Assay [17] deals with Cyclin-dependent kinase 4/cyclin D1 (Homo sapiens, UniProt P11802). The assay can be described thus: Inhibition of CDK4/cyclin D1. The format is protein-complex assay. An outline of the steps: (§1)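 Incubated 1 h at 30 °C on a streptavidin-coated plate, stopped by washing with PBS containing 100 mM EDTA, then scintillation counted. Conditions varied slightly by kinase. IC50 was derived by linear regression of % inhibition versus untreated controls.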

The nature of assay [18]: Inhibitory concentration of compound against growth of MES SA/Dx 5 cells (high p glycoprotein). The conditions noted are these: Homo sapiens, MES-SA/Dx5.
For assay [19], the target named is Casein kinase II (Homo sapiens, UniProt P19784+P67870+P68400). Nature of the assay: Inhibition of Casein kinase II. The format is protein-complex assay.
In assay [20] the target is T1, Cyclin-dependent kinase 1. The assay can be described thus: Inhibition of cyclin dependent kinase CDK1. An outline of the steps: as §1
Assay [21] relates to U-937. Nature of the assay: Inhibitory concentration of compound against growth of U-937 cells. Conditions: Homo sapiens.
Assay [22] addresses Cyclin-dependent kinase 1/cyclin B (Homo sapiens, UniProt P06493). The assay can be described thus: Inhibition of Cyclin-dependent kinase 1-cyclin B. In kind it is protein-complex assay.

Where only a bound is given, the exact number is not on record here.

For the compound `OCCCNc1cncc(-c2ncnc(Nc3cccc(Cl)c3)n2)c1`, the figures for the concentration for half-maximal inhibition (IC50) in assay [1] and in assay [2] were 2010 nM and 60 nM, respectively.
Turning to `Nc1nc(Nc2cccc(Cl)c2)nc(-c2ccnc(NCCCO)c2)n1`, the IC50 was 1070 nM in [1] and 1110 nM in assay [2].
For `OCCCNc1cncc(-c2ncnc(Nc3ccc4c(c3)OCCO4)n2)c1`, in that order: 4140 nM and 344 nM.
For `OCCCNc1cncc(-c2ncnc(Nc3ccc(N4CCOCC4)cc3)n2)c1`, in assay [1], the IC50 is 5030 nM.
As to `OCCCNc1cc(-c2ncnc(Nc3cccc(Cl)c3)n2)ccn1`, the half-maximal inhibitory concentration (IC50) in [3] was 20 nM; in assay [4], greater than 10000 nM; in assay [5], 126 nM; in assay [6], 356 nM; in [7], 3 nM; in [8], 28 nM. For the same compound, the IC50 is 23 nM in assay [9]; greater than 10000 nM in [10]; 228 nM in assay [11]; greater than 10000 nM in [12]; greater than 10000 nM in assay [13]; greater than 10000 nM in assay [14]. For the same compound, the IC50 in assay [15] was 7 nM; in assay [16] it was 33 nM; in [17], 308 nM; in [18], 235 nM; in [19], greater than 10000 nM; in [20], 21 nM. Further, the IC50 in assay [21] was found to be 31 nM; in assay [22], 21 nM.
Compound `OCCCNc1cncc(-c2ncnc(Nc3cccc(Cl)c3)n2)n1` had an IC50 in [1] greater than 10000 nM.

One may read the IC50 as the concentration at which inhibition is half-maximal. The low end stands for inhibition by little substance, the high end for a need for much substance.

Values taken from ChEMBL document CHEMBL1145155, “Synthesis and identification of [1,3,5]triazine-pyridine biheteroaryl as a novel series of potent cyclin-dependent kinase inhibitors” (J Med Chem, 2005).
